# Source: PubChem
# TbHK1 inh – blocks Trypanosoma brucei hexokinase 1 activity; recombinant TbHK1, G6PDH-coupled NADH A340; inhibition, % at 10 µM; actives 0.11% (n = 220,000); AID 1430;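 active = inhibition of 50% or more in the single-dose primary screen; inactive = inhibition below 50%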
# Hep lipid drop – hepatic lipid droplet formation modulation; AML12 mouse hepatocytes, oleate lipid droplets, BODIPY imaging; inhibition, % at 6.5 µM; actives 0.4% (n = 240,000); AID 1656;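 active = lipid droplet intensity inhibited by at least 50%, with more than 500 cells counted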
#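 Technique: fluorescence imaging, 20x objective, two fields per well / Assay system: AML12 hepatocytes (mouse) / Measure: % inhibition of lipid droplet signal / Doses: 6.5 µM single-point dosing / Incubation: overnight exposure / Reagent: 100 µM oleic acid challenge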
# PfM18AAP inh-1 – PfM18AAP enzyme inhibition. inhibition, % at 7.35 µM. AID 1822. actives 1.2% (n = 290,000). recombinant PfM18AAP, H-Glu-NHMec fluorogenic cleavage;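 active = inhibition above the campaign mean inhibition over all tested compounds plus 3 SD, cut at about 28% in these data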;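 also: 0% = plate median of test compound wells and 100% = 2 mM ZnCl2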
# TNF necrop inh – TNF-alpha cell death inhibition in Jurkat FADD-/- cells | activation (protection from cell death), % at 10 µM | actives 0.068% (n = 220,000) | AID 463075 | Jurkat FADD-/- TNF necroptosis rescue, ATP luminescence, 24 h; 0 = TNF only, 100 = no-TNF cells;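 active = activation, meaning protection from cell death, of at least 50% relative to plate controls; inactive = activation below 50%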;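 also: necroptosis triggered by 40 ng/mL TNF-alpha added together with compound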
# zVAD death inh – blocks zVAD induced death of L929 cells | L929 zVAD necroptosis rescue, ATP luminescence, 24 h; with zVAD 60 µM | viability rescue, % at 10 µM | actives 0.38% (n = 220,000);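 active = activation, scaled between plate controls, above about 75%, limit read from the data; inactive = activation under that limit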;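 also: 0% = zVAD with DMSO and 100% = DMSO alone without zVAD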
# RBBP9 inh – human RBBP9 hydrolase inhibition; O75884; recombinant RBBP9, FP-Rh probe fluorescence polarization; inhibition, % at 7.94 µM; actives 0.2% (n = 220,000);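 active = inhibition above the campaign mean of all tested compounds plus 3 SD, cut at about 14% in these data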;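 also: plate controls were DMSO wells with RBBP9 for no effect and wells lacking RBBP9 protein for full effect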
# Target sequence (O75884 whole entry, looked up): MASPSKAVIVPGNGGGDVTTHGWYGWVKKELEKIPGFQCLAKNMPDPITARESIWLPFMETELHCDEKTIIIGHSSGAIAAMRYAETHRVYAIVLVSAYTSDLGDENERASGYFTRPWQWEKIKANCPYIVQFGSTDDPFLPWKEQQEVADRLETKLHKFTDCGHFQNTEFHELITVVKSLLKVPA
#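 Measured by: FP readout at 525/598 nm; material: recombinant human RBBP9; also added: Serine-hydrolase probe FP-Rh, 375 nM pre-mixing; medium: Tris buffer pH 8.0, NaCl, Pluronic; replication: one well per compound; doses: one concentration, 7.94 µM nominal, 0.794% DMSO; timing: preincubation 30 min plus labeling 45 min at 25 °C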
# PfM18AAP inh-2 – PfM18AAP inhibition, confirmation; shares compounds with PfM18AAP inh-1; recombinant PfM18AAP, H-Glu-NHMec fluorogenic cleavage; inhibition, % at 7.35 µM; actives 28% (n = 2,400); AID 2170;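 active = mean inhibition over replicate wells above the hit cutoff set for the earlier primary screen, cut at about 29% in these data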;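 also: 0% = median of test compound wells and 100% = 2 mM ZnCl2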
# CTSL1 confirm – Cathepsin L (human) inhibition, confirmation; shares compounds with PfM18AAP inh-1; purified cathepsin L1, Z-Leu-Arg-MCA fluorescence; inhibition, % at 5.96 µM; 2,400 tested, under 10 active; AID 2178;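 active = average inhibition across replicates above the hit cutoff set in the earlier primary screen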;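 also: 0% = median of test compound wells and 100% = Z-Phe-Ala-diazomethylketone 1 µM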
# Target sequence (P07711 whole entry, looked up): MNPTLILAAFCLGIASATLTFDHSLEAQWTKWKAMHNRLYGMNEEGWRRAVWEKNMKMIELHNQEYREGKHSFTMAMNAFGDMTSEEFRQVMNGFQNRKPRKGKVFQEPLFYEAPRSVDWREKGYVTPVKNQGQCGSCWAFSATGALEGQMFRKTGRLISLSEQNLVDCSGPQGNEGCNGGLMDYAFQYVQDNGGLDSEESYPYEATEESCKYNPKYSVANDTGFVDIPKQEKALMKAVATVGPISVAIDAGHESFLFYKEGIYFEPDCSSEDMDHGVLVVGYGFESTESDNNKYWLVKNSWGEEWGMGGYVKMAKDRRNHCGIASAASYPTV
# * hit, by the source's call; / = not tested or not shown. Hits are enriched below; roughly 2% of the tested compounds scored in any of these assays.
SMILES,TbHK1 inh,Hep lipid drop,PfM18AAP inh-1,TNF necrop inh,zVAD death inh,RBBP9 inh,PfM18AAP inh-2,CTSL1 confirm
Cc1ccccc1-n1c(=O)n(Cc2ccco2)c(=O)c2[nH]cnc21,/,18.0,-1.9,/,/,/,/,/
COc1ccc(-c2oc(NC(=O)CSc3ncn[nH]3)c(C#N)c2-c2ccc(OC)cc2)cc1,-8.0,/,73.1*,-2.7,0.5,-1.3,24.5,-2.8
COc1ccc(NC(=O)CSc2nnc(C)c(=O)n2N)cc1,/,8.3,1.9,/,/,/,/,/
O=c1cc(-c2ccc(O)c(O)c2)oc2cc(O)c(C3OC(CO)C(O)C(O)C3O)c(O)c12 (stereo unspecified),-31.6,-6.2,68.4*,0.6,-0.5,-12.9,33.9*,1.6
COc1ccc(S(=O)(=O)N2CCN(CC(O)COc3ccc(CC#N)cc3)CC2)cc1OC (stereo unspecified),/,13.3,3.2,/,/,/,/,/
O=c1c2c(nc3cc(-c4ccc(Cl)cc4)[nH]n13)CCS2,-2.0,-12.8,-0.9,-2.7,4.7,0.9,/,/
C/C(=N\Nc1ccc([N+](=O)[O-])cc1)c1ccc(N)cc1,-7.2,-11.3,33.0*,4.4,0.7,1.5,-18.2,5.5
O=C(CSc1nnc(-c2ccccc2)o1)Nn1cnnc1,4.0,/,72.1*,2.6,0.8,3.5,72.6*,1.0
CCN(CC(=O)NCc1ccc(Cl)cc1)C(=O)c1cc2ccccc2o1,/,-0.8,-0.2,/,/,/,/,/
CCCCN=Cc1c(C)[nH]n(-c2ccccc2)c1=S,-1.2,3.9,50.6*,0.1,0.4,-8.4,-17.6,1.3
COc1ccccc1CN(C(=O)CNC(=O)c1ccco1)C(C(=O)NCC1CCCO1)c1ccc(OC)c(OC)c1 (stereo unspecified),/,-1.7,-1.7,/,/,/,/,/
O=C(CNC(=O)Cc1ccccc1)NCC(=O)OCc1ccccc1,-1.8,/,0.9,-3.8,-0.4,-0.7,/,/
Oc1c(Br)cccc1/C=N/c1ncn[nH]1,/,2.4,62.6*,/,/,/,55.1*,-0.7
CCN(CC)c1ccc(N=Cc2cc(Br)ccc2O)cc1,-21.1,-0.1,36.7*,-4.5,0.3,5.8,-18.1,-4.9
Cc1cccc(-n2ncc3c2CCCC3NC(=O)C2(C(N)=O)CC2)c1C (stereo unspecified),/,-25.4,-7.7,/,/,/,/,/
COc1ccc2nc(NC(=O)C3CCCN(S(=O)(=O)c4cccs4)C3)sc2c1 (stereo unspecified),-3.4,-3.5,-4.1,2.8,61.1,-8.4,/,/
Fc1ccc(-c2nc3c(-c4ccccc4)cnn3cc2CCN2CCOCC2)cc1,-17.6,-10.4,0.7,2.3,0.5,-5.5,/,/
COc1cc(CCC(=O)OCC(=O)Nc2c(F)cccc2F)cc(OC)c1OC,/,-15.6,-6.0,/,/,/,/,/
COc1cc(-c2nc3ccc(C)cn3c2Nc2ccc3c(c2)OCCO3)ccc1O,-9.3,-3.4,41.0*,-1.7,/,-1.8,40.5*,-2.2
COc1cccc(C(=O)NNC(=O)Cc2csc(N)n2)c1,-3.7,9.3,35.7*,-0.1,0.6,5.3,-38.8,-4.0
CCCCN=C1NN=C(c2ccc3c(c2)OCCO3)CS1,-4.9,-10.6,14.1,9.8,2.0,0.0,/,/
COc1ccc(/C=C(\C#N)C(=O)C(C)(C)n2cncn2)cc1,1.9,45.2,58.7*,0.5,0.2,-3.2,-8.5,-2.0
CC(C)(C)c1ccc(C(=O)Nc2ccc(NC(=O)c3ccco3)cc2)cc1,-11.4,/,-2.2,-0.5,13.9,-3.7,/,/
CCOC(=O)N1CCN(C(=O)CN(c2cccc(C(F)(F)F)c2)S(=O)(=O)c2ccccc2)CC1,0.7,/,36.5*,-2.5,-0.6,-8.0,-62.1,-4.3
CC(NC(=O)NC1CCCCC1)C(c1cccs1)N1CCN(c2ccccc2)CC1 (stereo unspecified),0.0,-2.9,-12.4,0.5,5.0,-3.0,/,/
SMILES,TbHK1 inh,Hep lipid drop,PfM18AAP inh-1,TNF necrop inh,zVAD death inh,RBBP9 inh,PfM18AAP inh-2,CTSL1 confirm
Cc1cc(C)c2nc(-c3ccccn3)cc(C(=O)Nn3cnnc3)c2c1,-9.0,/,44.1*,-0.1,1.9,-4.7,29.4*,-4.4
CC1(C)CC(=O)C=C(NNC(=O)c2ccc(N)cc2)C1,-6.8,-2.4,47.7*,0.4,0.5,-5.5,18.7,2.6
CN(c1ccccc1)S(=O)(=O)c1ccc(C(=O)Nc2nccs2)cc1,-1.8,/,5.1,4.9,41.9,-6.5,/,/
Cc1noc(C)c1S(=O)(=O)Nc1ccc(C(=O)N2CCc3ccccc3C2)cc1,2.8,/,-5.3,-0.6,0.0,2.1,/,/
COC(=O)COc1cccc(-n2cnnn2)c1,6.3,/,-5.8,-0.8,-0.1,-4.3,/,/
COC(=O)c1ccc(N=Cc2c(C(F)(F)F)[nH]n(C)c2=O)cc1,-5.7,11.0,-7.8,-0.4,1.7,-7.5,/,/
COc1cc(/C=N/Nc2ncc(C(F)(F)F)cc2Cl)cc(OC)c1O,-34.3,-1.1,35.0*,0.0,0.5,-3.3,30.9*,2.1
Cc1ccc(N=Nc2c(=O)[nH]n3c(C)cc(C)nc23)cc1,-11.5,/,2.2,-3.2,-0.3,0.8,/,/
CC(C)n1c(=O)[nH][nH]c1=S,6.3,15.6,56.8*,0.7,0.2,-7.3,36.0*,0.8
Fc1ccc(/C=N/Nc2ccccn2)cc1,-10.3,-16.6,3.9,16.8,73.0,-3.8,/,/
CCC/C=N/Nc1nnc(Cc2ccc(OC)c(OC)c2)c(=O)[nH]1,/,7.0,32.0*,/,/,/,-28.9,-4.7
Cc1cc(C)nc(NC(=O)Nc2ccc3c(c2)OCO3)c1,-11.8,-3.5,-11.8,0.8,30.7,2.5,/,/
CCOc1ccc(C(C)=O)cc1CN1C(=O)C(=O)N(CC)C1=O,5.7,2.8,-6.8,0.6,0.1,-9.8,/,/
NC(=S)NNC(=O)COc1ccccc1O,-7.8,-0.2,37.3*,-0.6,0.6,4.4,39.1*,-1.5
COc1cc(/C=N/NC(=O)C(=O)Nc2ccccn2)ccc1O,-27.8,19.5,10.7,0.5,0.4,-13.8,/,/
COc1ccc2c(c1OC)C(=O)OC2CC(=O)c1ccc(O)c(O)c1 (stereo unspecified),-37.1,-3.1,42.9*,-0.5,0.8,-4.8,19.4,0.1
COc1ccccc1CNC(=O)[C@H](C)NC(=O)C1CCN(C(=O)[C@@H](N)CC(C)C)CC1,/,-15.7,-0.2,/,/,/,/,/
Cc1cccc(C)c1NC(=O)CSc1nnc(C2CCCCC2)o1,/,9.0,0.6,/,/,/,/,/
Cc1ccc(CN2CCN(/N=C/c3ccc(O)c(O)c3)CC2)cc1,/,/,63.7*,/,/,/,37.8*,-0.6
CCOC(=O)C1(Cc2cccc(OC)c2)CCCN(C(=O)CCc2cccnc2)C1 (stereo unspecified),-3.1,1.4,-4.4,-0.3,-0.4,-1.4,/,/
O=C(N/N=C/c1ccc(O)c(O)c1)c1ccc(CSc2cccc3cccnc23)cc1,3.5,-0.8,57.2*,-17.1,1.0,-11.7,48.7*,-4.6
